The record followed here is publication PMC8106974 (Psychopharmacology, 2020).

Where a name gives a salt, the structure may show the parent alone.

Assay type in all cases: in vivo
One experiment deals with male Sprague Dawley rats. The experiment can be described thus: SNL-induced tactile allodynia, von Frey. The following applies: i.v. The method in brief:
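Male Sprague Dawley rats (250–350g) were tested 7 days after SNL surgery, with a fresh baseline taken before dosing. Test compound, comparator or saline followed that baseline. Von Frey up-down method: start at 2 g, each filament applied once for 5 sec, 1 min between stimuli. Positive response was rapid left hind paw withdrawal or licking. Testing ran at 15–180 min post-dose, or until post-SNL baseline.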

The test system of experiment [1] is male CD-1 mice. The experiment can be described thus: Warm-water tail-withdrawal assay of acute thermal nociception, p.o.
Experiment [2] has as its system male CD-1 mice. The experiment can be described thus: CFA-induced tactile allodynia, von Frey. The following applies: i.v.
Experiment [3] deals with male CD-1 mice. The experiment can be described thus: Warm-water tail-withdrawal assay of acute thermal nociception, i.v.
Experiment [4] relates to male CD-1 mice. The experiment can be described thus: Antagonist. Particulars: naltrindole 10 mg/kg s.c., -10 min, DPDPE 30 nmol i.c.v.

Take `NCC1(CC(=O)O)CCCCC1` [gabapentin]: in the experiment on male Sprague Dawley rats (SNL model, rats (discussion)), the “time of peak effects” value was ~ 90 min. Also, in the experiment on male Sprague Dawley rats (rats, 7 days after SNL, BBI-11008 18 mg/kg, gabapentin 56 mg/kg), the “Area under the Curve (duration of effect, peak dose)” value was 130.2.
In the case of `CN1CC[C@]23c4c5ccc(O)c4O[C@H]2[C@@H](O)C=C[C@H]3[C@H]1C5` [morphine, Morphine sulfate], the “duration of peak effect” value with male CD-1 mice [1] (tail withdrawal (discussion)) was ~ 2 hr; with male CD-1 mice [2] (CFA model, mice (discussion)), 30 to 45 min; in the experiment with male CD-1 mice [3] (tail withdrawal (discussion)) it was ~ 1 hr. For the same molecule, the figures for the “overall duration of effect” value with male CD-1 mice [1] (within the dose ranges tested) and in the experiment on male CD-1 mice [3] (within the dose ranges tested) were ~ 180 min and ~ 120 min, respectively. For the same molecule, in the experiment with male CD-1 mice [2] (mice, 24 hr after CFA, BBI-11008 10-32 mg/kg, morphine 1-3.2 mg/kg), the “time of peak effects, reversal of tactile allodynia” value was in the range of 15 to 30 min. The “Area under the Curve (duration of effect, peak dose)” value with male CD-1 mice [2] (mice, BBI-11008 32 mg/kg, morphine 3.2 mg/kg, withdrawal threshold vs time) worked out at 12.85. Further, the “duration of peak antinociception” value with male CD-1 mice [3] (BBI-11008 3.2-100 mg/kg, morphine 1-10 mg/kg) is on record as ~ 60 min.
For the molecule [D-Pen^2,D-Pen^5]enkephalin [DPDPE], the “effect of NTI pretreatment on antinociceptive effects” value with male CD-1 mice [4] was “fully blocked”.
